Drawing on ChEMBL document CHEMBL1955783, “Identification and optimization of small molecule antagonists of vasoactive intestinal peptide receptor-1 (VIPR1)” (Bioorg Med Chem Lett, 2012), this text covers Activity and IC50 for 27 molecules.

Activity calls are given as the source filed them. The calls are words filed in the database; no cut-off is given here.

Test [1] addresses T1, Vasoactive intestinal polypeptide receptor 1 (Rattus norvegicus) (UniProt P30083).
T1 sequence (whole entry): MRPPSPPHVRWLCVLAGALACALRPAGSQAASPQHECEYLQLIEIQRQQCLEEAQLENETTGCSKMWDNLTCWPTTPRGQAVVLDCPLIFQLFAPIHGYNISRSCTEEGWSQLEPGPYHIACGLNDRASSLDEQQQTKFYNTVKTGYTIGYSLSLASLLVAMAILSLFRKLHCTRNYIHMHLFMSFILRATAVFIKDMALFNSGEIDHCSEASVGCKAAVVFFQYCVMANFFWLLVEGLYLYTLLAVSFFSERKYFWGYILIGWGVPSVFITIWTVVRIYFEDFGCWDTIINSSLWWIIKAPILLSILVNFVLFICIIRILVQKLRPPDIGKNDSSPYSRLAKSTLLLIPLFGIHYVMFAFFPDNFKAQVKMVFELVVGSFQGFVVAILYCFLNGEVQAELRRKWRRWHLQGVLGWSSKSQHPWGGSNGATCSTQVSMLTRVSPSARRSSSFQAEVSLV
Description: Displacement of [125I]VIP from vasoactive intestinal peptide receptor 1 in rat RKE cell membrane after 3 hrs by TopCount assay. Format: cell membranes. An outline of the steps:
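Membranes from RKE-VIPR cells, 5 µg/well final, preincubated 10 min at room temperature with wheat germ agglutinin-coated PVT beads in 50 mM HEPES, 5 mM MgCl2, 1 mM CaCl2, 0.1% BSA. IC50 taken from a four-parameter logistic fit after subtracting nonspecific binding, defined with excess VIP.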
Background: Loss of bound radioactivity is the signal in a displacement assay; it reports binding, not function.

Test [2] has as its system NCI-H1299. The test can be described thus: Cytotoxicity against human NCI-H1299 cells expressing VIPR1 in presence of 2% serum. Format: functional, cell-based. The essentials: (§1)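 Cell proliferation in H727, H1299 and Calu6 lines, chosen for high VIPR1 expression. Medium held 2% serum to limit albumin sequestration. Compounds were tested at concentrations up to 10 µM.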

The subject of test [3] is NCI-H727. The test can be described thus: Cytotoxicity against human NCI-H727 cells expressing VIPR1 in presence of 2% serum. Format: functional, cell-based. The essentials:
as §1

In test [4] the target is T2, Vasoactive intestinal polypeptide receptor 1 (Rattus norvegicus, UniProt P30083).
T2 sequence (P30083 whole entry): T1 sequence (whole entry)
The test can be described thus: Antagonist activity at vasoactive intestinal peptide receptor 1 in rat RKE cells assessed as inhibition of VIP-induced intracellular cAMP accumulation incubated for 15 mins prior to VIP-stimulation measured after 30 mins by HTRF assay. In general terms: Cyclic AMP is a second messenger, typically raised through Gs and lowered through Gi signalling.

Test [5] relates to Calu-6. The test can be described thus: Cytotoxicity against human Calu6 cells expressing VIPR1 in presence of 2% serum. Format: functional, cell-based. The essentials:
as §1

For test [6], the system named is Calu-6. The test can be described thus: Cytotoxicity against human Calu6 cells expressing VIPR1 up to 10 uM in presence of 2% serum. Format: functional, cell-based. The essentials: as §1
Test [7] has as its system NCI-H727. Description: Cytotoxicity against human NCI-H727 cells expressing VIPR1 up to 10 uM in presence of 2% serum. Format: functional, cell-based. An outline of the steps: as §1
In test [8] the test system is NCI-H1299. Description: Cytotoxicity against human NCI-H1299 cells expressing VIPR1 up to 10 uM in presence of 2% serum. Format: functional, cell-based. The essentials:
as §1

Broadly, the IC50 is the concentration that inhibits the measured activity by half.

With `N#Cc1c(NC(=O)CCc2ccccc2)sc2c1CCCC2`, in test [1], the result was Active. In addition, the outcome in the test on NCI-H1299 [2], with NCI-H727 [3] and with Calu-6 [5] was inactive. Further, in test [4], the IC50 is 290 nM.
In the case of `CC(C)c1cc(C(C)(C)C)cc(-c2cccc(Cl)c2)c1CO`, in test [1], the outcome was Active. For the same molecule, the IC50 in test [4] was found to be 100 nM. Besides, the result in the test with Calu-6 [6], in the test with NCI-H727 [7] and in the test with NCI-H1299 [8] was inactive.
Regarding `Cc1cccc(-c2cc(C(C)(C)C)cc(C(C)C)c2CO)c1`, the outcome in test [1] was Active. The IC50 in test [4] stood at 240 nM. Also, the result in the test with Calu-6 [6], in the test on NCI-H727 [7] and in the test on NCI-H1299 [8] was inactive.
Consider `CC(C)c1cc(C(C)(C)C)cc(-c2ccc(Cl)cc2)c1CO`, for which the outcome in test [1] was Active. The IC50 in test [4] was found to be 290 nM. Further, the result with Calu-6 [6], with NCI-H727 [7] and in the test on NCI-H1299 [8] was inactive.
As for `Cc1ccccc1-c1cc(C(C)(C)C)cc(C(C)C)c1CO`, in test [1], the outcome was Active. The IC50 in test [4] was more than 50000 nM. Besides, the result in the test on Calu-6 [6], in the test on NCI-H727 [7] and in the test on NCI-H1299 [8] was inactive.
In the case of `CC(C)c1cc(C(C)(C)C)cc(-c2cccc(N(C)C)c2)c1CO`, the result in test [1] was Active. For the same molecule, the half-inhibitory concentration (IC50) in test [4] worked out at 310 nM. Also, the result in the test with Calu-6 [6], in the test with NCI-H727 [7] and with NCI-H1299 [8] was inactive.
As for `CCC(=O)Nc1sc2c(c1C#N)CCCC2`, the outcome in test [1] was Active. Also, the outcome in the test with NCI-H1299 [2], in the test on NCI-H727 [3] and in the test with Calu-6 [5] was inactive. In test [4], the half-inhibitory concentration (IC50) amounted to 12000 nM.
As to `COc1ccc(CCC(=O)Nc2sc3c(c2C#N)CCCC3)cc1`, in test [1], the outcome was Active. Moreover, the outcome in the test with NCI-H1299 [2], in the test with NCI-H727 [3] and in the test with Calu-6 [5] was inactive. Further, the IC50 in test [4] is 410 nM.
As for `N#Cc1c(NC(=O)Cc2cc3ccccc3s2)sc2c1CCCC2`, the outcome in test [1] was Active. For the same molecule, the result with NCI-H1299 [2], with NCI-H727 [3] and with Calu-6 [5] was inactive. Moreover, in test [4], the IC50 amounted to 1900 nM.
As to `N#Cc1c(NC(=O)CC2Cc3ccccc3O2)sc2c1CCCC2` (stereo not given), the result in test [1] was Active. Besides, the result with NCI-H1299 [2], with NCI-H727 [3] and in the test with Calu-6 [5] was inactive. Further, in test [4], the IC50 turned out to be 3800 nM.
Take `CC(C)CC(=O)Nc1sc2c(c1C#N)CCCC2`: the result in test [1] was Active. Besides, the result in the test on NCI-H1299 [2], in the test on NCI-H727 [3] and in the test with Calu-6 [5] was inactive. In test [4], the IC50 was determined as 1900 nM.
As for `N#Cc1c(NC(=O)C2CCCC2)sc2c1CCCC2`, the outcome in test [1] was Active. Besides, the result in the test on NCI-H1299 [2], in the test on NCI-H727 [3] and in the test on Calu-6 [5] was inactive. Besides, the IC50 in test [4] came out at 470 nM.
For `N#Cc1c(NC(=O)COc2ccccc2)sc2c1CCCC2`, the result in test [1] was Active. Further, the result with NCI-H1299 [2], in the test on NCI-H727 [3] and with Calu-6 [5] was inactive. Besides, the IC50 in test [4] is 9100 nM.
For `Cc1ccccc1CCC(=O)Nc1sc2c(c1C#N)CCCC2`, in test [1], the result was Active. Besides, the outcome in the test on NCI-H1299 [2], with NCI-H727 [3] and in the test with Calu-6 [5] was inactive. The IC50 in test [4] worked out at 11000 nM.
As to `N#Cc1c(NC(=O)C2CC2)sc2c1CCCC2`, in test [1], the result was Active. Further, the result in the test with NCI-H1299 [2], in the test with NCI-H727 [3] and with Calu-6 [5] was inactive. In addition, in test [4], the IC50 turned out to be 2700 nM.
As to `N#Cc1c(NC(=O)C2Cc3ccccc3C2)sc2c1CCCC2`, in test [1], the outcome was Active. Moreover, the result in the test on NCI-H1299 [2], with NCI-H727 [3] and with Calu-6 [5] was inactive. Also, the IC50 in test [4] was determined as 17000 nM.
`CC(C)C(=O)Nc1sc2c(c1C#N)CCCC2`: the outcome in test [1] was Active. For the same molecule, the outcome in the test on NCI-H1299 [2], with NCI-H727 [3] and with Calu-6 [5] was inactive. Further, in test [4], the IC50 worked out at 3400 nM.
Turning to `N#Cc1c(NC(=O)C2CCC2)sc2c1CCCC2`, the outcome in test [1] was Active. In addition, the outcome in the test on NCI-H1299 [2], in the test with NCI-H727 [3] and in the test with Calu-6 [5] was inactive. Further, in test [4], the IC50 amounted to 1800 nM.
On to `Cc1ccc(CCC(=O)Nc2sc3c(c2C#N)CCCC3)cc1`, for which, in test [1], the result was Active. Besides, the outcome with NCI-H1299 [2], with NCI-H727 [3] and in the test on Calu-6 [5] was inactive. Also, in test [4], the half-maximal inhibitory concentration (IC50) came to 480 nM.
For the molecule `N#Cc1c(NC(=O)Cc2ccccc2)sc2c1CCCC2`, the result in test [1] was Active. Besides, the outcome with NCI-H1299 [2], in the test with NCI-H727 [3] and in the test on Calu-6 [5] was inactive. In addition, the IC50 in test [4] was 1600 nM.
For the molecule `N#Cc1c(NC(=O)C2CCCCC2)sc2c1CCCC2`, the result in test [1] was Active. Also, the result in the test on NCI-H1299 [2], in the test with NCI-H727 [3] and in the test on Calu-6 [5] was inactive. Further, the IC50 in test [4] was 470 nM.
As for `N#Cc1c(NC(=O)Cc2cc3ccccc3[nH]2)sc2c1CCCC2`, the result in test [1] was Active. Also, the result with NCI-H1299 [2], with NCI-H727 [3] and in the test with Calu-6 [5] was inactive. Besides, the IC50 in test [4] was determined as 50000 nM.
Turning to `N#Cc1c(NC(=O)CCc2ccc(Cl)cc2)sc2c1CCCC2`, the outcome in test [1] was Active. For the same molecule, the outcome in the test on NCI-H1299 [2], in the test on NCI-H727 [3] and in the test with Calu-6 [5] was inactive. Moreover, the IC50 in test [4] stood at 1200 nM.
Turning to `COc1cccc(CCC(=O)Nc2sc3c(c2C#N)CCCC3)c1`, in test [1], the result was Active. Further, the outcome with NCI-H1299 [2], in the test on NCI-H727 [3] and with Calu-6 [5] was inactive. Besides, the IC50 in test [4] was found to be 610 nM.
Turning to `CC(=O)Nc1sc2c(c1C#N)CCCC2`, in test [1], the outcome was Active. In addition, the result in the test with NCI-H1299 [2], with NCI-H727 [3] and with Calu-6 [5] was inactive. Besides, the IC50 in test [4] amounted to 13000 nM.
As to `N#Cc1c(NC(=O)C2CCc3ccccc3C2)sc2c1CCCC2` (stereo not given), the result in test [1] was Active. In addition, the result in the test on NCI-H1299 [2], in the test on NCI-H727 [3] and in the test on Calu-6 [5] was inactive. In addition, the concentration for half-maximal inhibition (IC50) in test [4] was 12000 nM.
On to `Cc1cccc(CCC(=O)Nc2sc3c(c2C#N)CCCC3)c1`, for which, in test [1], the result was Active. Besides, the result in the test with NCI-H1299 [2], in the test on NCI-H727 [3] and in the test with Calu-6 [5] was inactive. The IC50 in test [4] stood at 750 nM.
